Assay outcomes from PubChem.
Hits are enriched below; roughly 2.5% of the tested compounds scored in any of these assays.
PRMT1 inh = PRMT1 methyltransferase inhibitors, primary screen, biochemical, fluorescence polarization | hit rate 1.3% among 370,000 | inhibition, % at 2.79 µM | Protein arginine N-methyltransferase 1 (Homo sapiens), Q99873 | AID 652257, 2013 | recombinant PRMT1, activity-based probe fluorescence polarization;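 active = inhibition above about 21% made by adding two undisclosed values, limit read from the data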
Target sequence (Q99873 whole entry, looked up): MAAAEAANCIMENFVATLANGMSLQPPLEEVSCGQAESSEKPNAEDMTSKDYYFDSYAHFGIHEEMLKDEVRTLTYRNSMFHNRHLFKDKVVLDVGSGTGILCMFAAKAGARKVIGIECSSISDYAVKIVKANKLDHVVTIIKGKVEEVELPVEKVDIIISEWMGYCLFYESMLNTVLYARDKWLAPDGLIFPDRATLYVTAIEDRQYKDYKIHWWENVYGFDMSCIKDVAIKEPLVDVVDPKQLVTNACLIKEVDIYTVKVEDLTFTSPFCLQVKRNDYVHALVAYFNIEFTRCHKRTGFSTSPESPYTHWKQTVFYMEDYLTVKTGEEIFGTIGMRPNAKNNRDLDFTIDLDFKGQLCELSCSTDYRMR
PAD4 inh = human PAD4 inhibitors, primary screen, biochemical, fluorescence polarization, 1536-well format | Protein-arginine deiminase type-4 (Homo sapiens), Q9UM07 | hit rate 0.41% among 330,000 | inhibition, % at 6.36 µM | recombinant PAD4, RCA probe fluorescence polarization;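 active = percent inhibition above a cutoff equal to the mean of all tested compounds plus 3 SD, cut at about 15% in these data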;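 note: 0% = PAD4 with RCA probe and DMSO and 100% = probe without PAD4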
TDP2 absorb = human TDP2 enzyme inhibitors, primary screen, biochemical, epi absorbance, recombinant enzyme; Tyrosyl-DNA phosphodiesterase 2 (Homo sapiens), O95551; T5PNP hydrolysis, p-nitrophenol absorbance 415 nm; inhibition, % at 12.8 µM; hit rate 0.34% among 370,000; AID 720702, 2013;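 active = inhibition above the mean of all tested compounds plus 3 SD, set per campaign, cut at about 25% in these data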;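 note: 0% = DMSO with enzyme and 100% = buffer with substrate but no TDP2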
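Assay system: recombinant human TDP2 / Reagent: T5PNP substrate at 5 mM, a TopII-DNA adduct mimic / Measured by: epi absorbance from released p-nitrophenol / Evaluation: % inhibition relative to enzyme-containing and enzyme-free wells / Control set: enzyme-free and DMSO wells / Replicates: each compound tested once, singlicate / Schedule: enzyme reaction with compound for 2 h at 37 °C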
CTSL1 counter = Fasciola hepatica cathepsin L1 inhibitors, primary screen, counter-screen for PFM18AAP inhibitor project, biochemical, QFRET, fluorogenic peptide substrate. recombinant F. hepatica cathepsin L1, Z-Leu-Arg-MCA fluorescence. hit rate 0.49% among 300,000. inhibition, % at 5.96 µM;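 active = inhibition above the mean of all tested compounds plus 3 SD, set per screening campaign, cut at about 17% in these data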;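 note: 0% = plate median of test compound wells and 100% = 1 µM Z-Phe-Ala-diazomethylketone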
GSTO1 counter = inhibitors of recombinant GSTO1, primary screen, counter-screen for RBBP9 inhibitor project, biochemical, fluorescence polarization; hit rate 1.1% among 300,000; activity-based probe fluorescence polarization; Glutathione S-transferase omega-1 (Homo sapiens), P78417; inhibition, % at 5.96 µM;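 active = inhibition above the campaign mean inhibition plus 3 SD, cut at about 35% in these data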;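 note: 0% = GSTO1-1 with DMSO and 100% = wells lacking GSTO1-1 enzyme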
Active calls of the source: *; nt = no result given.

SMILES	PRMT1 inh	PAD4 inh	TDP2 absorb	CTSL1 counter	GSTO1 counter
CC[n+]1c(/C=C(\C)OC)sc2ccccc21	23*	nt	-5	nt	nt
O=C(CSc1nc2ccccc2nc1N1CCCCC1)N1CCN(S(=O)(=O)c2cc(Cl)ccc2Cl)CC1	1	nt	0	nt	nt
CC(C)CC(NC(=O)/C(=C\c1ccco1)NC(=O)c1ccco1)C(=O)O (stereo unspecified)	11	-4	0	38*	6
O=C(O)CC1S/C(=N/N=C/c2ccc(-c3ccc(Cl)c([N+](=O)[O-])c3)o2)NC1=O (stereo unspecified)	6	5	1	5	37*
Clc1ccc2nc(-c3ccco3)c(Cc3ccccc3)n2c1	24*	nt	5	nt	nt
Clc1ccc(-c2ccn[nH]2)cc1	-1	-4	2	-4	0
COc1ccc(S(=O)(=O)N2CCCN(CC(=O)Nc3ccc(OC)c(Cl)c3)CC2)cc1	-4	2	6	8	36*
CC1=CC(C#N)(C#N)C(C#N)(C#N)C(c2ccccc2)N1 (stereo unspecified)	nt	2	nt	1	32
O=C(O)/C=C\C(=O)Nc1ccccc1C#Cc1ccc(Br)cc1	22*	-2	-3	7	12
COc1ccc(/C(C)=N/NC(=O)Cc2cc(=O)[nH][nH]2)cc1OC	-5	nt	3	nt	nt
Cc1ccc(N=C2NC(=O)/C(=C/C=C/c3ccco3)S2)cc1	23*	-18	5	0	9
COc1ccc(C(c2nnnn2C2CCCCC2)N2CCN(C)CC2)c(OC)c1 (stereo unspecified)	-3	-5	8	18*	15
Clc1ccccc1Cn1ccc2ccc(-c3ccc4ccn(Cc5ccccc5Cl)c4c3)cc21	5	nt	15	nt	nt
Oc1oc(-c2ccccc2)nc1C=Nc1ccccc1	-1	-2	0	3	6
COc1ccc(NC(=O)C(c2ccccn2)N(C(C)=O)c2ccc(C)cc2)cc1 (stereo unspecified)	0	-5	-3	1	9
COC(=O)c1ccc2nc(-c3ccco3)c(Cc3ccccc3)n2c1	24*	nt	2	nt	nt
COC(=O)[C@@H](C)NC(=O)C(Cc1ccc2c(c1)OCO2)NC(C)=O (stereo partly specified)	1	nt	3	nt	nt
O=C(Nc1ccc2c(c1)Cc1ccccc1-2)NC1CCCCN(Cc2cccc(Cl)c2)C1=O (stereo unspecified)	-3	nt	5	nt	nt
CC(C)=NNc1nc2c(c(=O)[nH]c(=O)n2C)n1CCc1ccccc1	10	1	-7	-1	33
COc1ccc(C(=S)N2CCN(c3ccccc3C)CC2)cc1	16	-2	-21	4	4
CCOC(=O)C(C(=O)OCC)N(C#N)c1nc(OC)nc(N(C)C)n1	-4	-3	11	77*	4
CC(C)[C@H](NC(=O)[C@H](CCCN=C(N)N)NC(=O)NC(Cc1ccccc1)C(=O)O)C(=O)NC(C=O)CCCN=C(N)N (stereo partly specified)	-1	3	10	112*	1
S=C(NCc1cccc(Cl)c1)OC1CCC12CCC(c1ccccc1)CC2 (stereo unspecified)	-2	nt	13	nt	nt
C[C@@H]1O[C@@H](O[C@@H]2[C@@H](O)[C@H](OCCc3ccc(O)c(O)c3)O[C@H](CO)[C@H]2OC(=O)/C=C/c2ccc(O)c(O)c2)[C@H](O)[C@H](O)[C@H]1O	25*	4	2	nt	nt
CCOC(=O)NC1(NC(C)C)Oc2ccccc2O1	11	-2	6	-2	37*
CCCCn1c(NC(=O)c2ccc(F)cc2)c(C#N)c2nc3ccccc3nc21	nt	70*	nt	-5	67*
Cc1ccc(C(=O)NC(=O)CSc2nncn2C)cc1	2	1	-7	-4	2
O=C(O)c1ccccc1C(=O)Nc1ccc(S(=O)(=O)Nc2nccs2)cc1	24*	3	-6	-2	4
Cc1ccc(C)c(NC(=O)Cc2nc(CCl)cs2)c1	3	0	3	2	95*
